Test results: ChEMBL document CHEMBL1255425, “Mutant APH(2'')-IIa enzymes with increased activity against amikacin and isepamicin” (2010)
Values after ≈ are worked out from the molar mass of the structure shown.

Tests used:
Escherichia coli [1] = assay: Antibacterial activity against Escherichia coli JM83 harboring empty pHF022 vector by broth microdilution method; assay type: functional
How it was run: (§1)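 MICs by CLSI broth microdilution in Mueller-Hinton II broth; inoculum 5 × 10^5 CFU/ml; plates read after 20 h at 35°C. Host E. coli JM83 carrying pHF022 (empty or with cloned wild-type or mutant aph(2″)-IIa gene between NdeI and HindIII). Values are averages of at least three independent experiments.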

Escherichia coli [2] = assay: Antibacterial activity against Escherichia coli JM83 harboring pHF022 containing aminoglycoside 2''-2a D268N mutant by broth microdilution method; assay type: functional; how it was run: as §1
[3] = Ratio of Kcat to Km for Aminoglycoside […] 2a N196D/D268N mutant using ATP/GTP as second substrate by spectrophotometric assay
How it was run: (§2)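 Enzymes were expressed in E. coli BL21(DE3) and affinity-purified: gentamicin column for wild type and N196D/D268N, kanamycin column for R92H/D268N. Activity was read by continuous PK/LDH-coupled NADH assay in 100 mM HEPES pH 7.5, 10 mM MgCl2, 20 mM KCl, 2 mM PEP, 140 μM NADH, with 5 to 10 nM enzyme. ATP/GTP was varied with kanamycin A fixed at 10 μM. Values came from nonlinear Michaelis-Menten fits.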

[4] = Ratio of Kcat to Km for Aminoglycoside […] 2a using ATP/GTP as second substrate by spectrophotometric assay; how it was run: as §2
Escherichia coli [5] = assay: Antibacterial activity against Escherichia coli JM83 producing aminoglycoside 2''-2a phosphotransferase by broth microdilution method; assay type: functional; how it was run: as §1
[6] = Activity of Aminoglycoside […] 2a using ATP/GTP as second substrate by spectrophotometric assay; how it was run: as §2
Escherichia coli [7] = assay: Antibacterial activity against Escherichia coli JM83 harboring pHF022 containing aminoglycoside 2''-2a phosphotransferase N196D/D268N mutant by broth microdilution method; assay type: functional; how it was run: as §1
Escherichia coli [8] = assay: Antibacterial activity against Escherichia coli JM83 harboring pHF022 containing aminoglycoside 2''-2a N196D mutant by broth microdilution method; assay type: functional; how it was run: as §1
Escherichia coli [9] = assay: Antibacterial activity against Escherichia coli JM83 harboring pHF022 containing aminoglycoside 2''-2a phosphotransferase R92H mutant by broth microdilution method; assay type: functional; how it was run: as §1
[10] = Activity of Aminoglycoside […] 2a R92H/D268N mutant using ATP/GTP as second substrate by spectrophotometric assay; how it was run: as §2
[11] = Ratio of Kcat to Km for Aminoglycoside […] 2a R92H/D268N mutant using ATP/GTP as second substrate by spectrophotometric assay; how it was run: as §2
Escherichia coli [12] = assay: Antibacterial activity against Escherichia coli JM83 harboring pHF022 containing aminoglycoside 2''-2a phosphotransferase R92H/D268N mutant by broth microdilution method; assay type: functional; how it was run: as §1
[13] = Activity of Aminoglycoside […] 2a N196D/D268N mutant using ATP/GTP as second substrate by spectrophotometric assay; how it was run: as §2

| Compound | MIC (Escherichia coli [1]) [µg/mL] | MIC (Escherichia coli [2]) [µg/mL] | kcat/Km [3] | kcat/Km [4] | MIC (Escherichia coli [5]) [µg/mL] | Km [6] [µM] | kcat [6] [s⁻¹] | MIC (Escherichia coli [7]) [µg/mL] | MIC (Escherichia coli [8]) [µg/mL] | MIC (Escherichia coli [9]) [µg/mL] | Km [10] [µM] | kcat [10] [s⁻¹] | kcat/Km [11] | MIC (Escherichia coli [12]) [µg/mL] | Km [13] [µM] | kcat [13] [s⁻¹] |
| --- | --- | --- | --- | --- | --- | --- | --- | --- | --- | --- | --- | --- | --- | --- | --- | --- |
| NC[C@H]1O[C@H](O[C@H]2[C@H](O)[C@@H](O[C@H]3O[C@H](CO)[C@@H](O)[C@H](N)[C@H]3O)[C@H](N)C[C@@H]2N)[C@H](N)C[C@@H]1O [TOBRAMYCIN] | 1 (≈ 2.14 µM) | 32 (≈ 68.4 µM) | > 1.7 ×10⁷ /M/s | 1.7 ×10⁷ /M/s | 64 (≈ 137 µM) | 1.5 | 26.1 | 64 (≈ 137 µM) | 64 (≈ 137 µM) | 64 (≈ 137 µM) | < 1 | 26.7 | > 2.7 ×10⁷ /M/s | 64 (≈ 137 µM) | < 1 | 16.6 |
| NC[C@@H]1O[C@@H](O[C@H]2[C@H](O)[C@@H](O[C@H]3O[C@H](CO)[C@@H](O)[C@H](N)[C@H]3O)[C@H](N)C[C@@H]2N)[C@@H](O)[C@H](O)[C@H]1O [KANAMYCIN A] | 2 (≈ 4.13 µM) | 256 (≈ 528 µM) | > 1.4 ×10⁷ /M/s | 2.2 ×10⁷ /M/s | 256 (≈ 528 µM) | 2.1 | 45.1 | 256 (≈ 528 µM) | 256 (≈ 528 µM) | 256 (≈ 528 µM) | < 1 | 20.5 | > 2 ×10⁷ /M/s | 256 (≈ 528 µM) | < 1 | 13.8 |
| CCN[C@@H]1C[C@H](N)[C@@H](O[C@H]2OC(CN)=CC[C@H]2N)[C@H](O)[C@H]1O[C@H]1OC[C@](C)(O)[C@H](NC)[C@H]1O [NETILMICIN] | 0.25 (≈ 0.526 µM) | 4 (≈ 8.41 µM) | – | – | 8 (≈ 16.8 µM) | – | – | 8 (≈ 16.8 µM) | 8 (≈ 16.8 µM) | 16 (≈ 33.6 µM) | – | – | – | 8 (≈ 16.8 µM) | – | – |
| CN[C@@H]1[C@@H](O)[C@@H](O[C@@H]2[C@@H](O)[C@H](O[C@H]3OC(CN)=CC[C@H]3N)[C@@H](N)C[C@H]2N)OC[C@]1(C)O [SISOMICIN] | 0.25 (≈ 0.559 µM) | 4 (≈ 8.94 µM) | – | – | 8 (≈ 17.9 µM) | – | – | 4 (≈ 8.94 µM) | 8 (≈ 17.9 µM) | 8 (≈ 17.9 µM) | – | – | – | 8 (≈ 17.9 µM) | – | – |
| Nc1nc(=O)c2ncn([C@@H]3O[C@H](COP(=O)(O)OP(=O)(O)OP(=O)(O)O)[C@@H](O)C3O)c2[nH]1 (single isomer, unassigned) | – | – | 6.5 ×10⁵ /M/s | 1.3 ×10⁵ /M/s | – | 70 | 9.4 | – | – | – | 28.2 | 8.9 | 3.2 ×10⁵ /M/s | – | 16.2 | 10.6 |
| NCC[C@H](O)C(=O)N[C@@H]1C[C@H](N)[C@@H](O[C@H]2O[C@H](CN)[C@@H](O)[C@H](O)[C@H]2O)[C@H](O)[C@H]1O[C@H]1O[C@H](CO)[C@@H](O)[C@H](N)[C@H]1O [AMIKACIN] | 2 (≈ 3.42 µM) | 2 (≈ 3.42 µM) | 1 ×10⁶ /M/s | 1.3 ×10⁵ /M/s | 2 (≈ 3.42 µM) | 62.9 | 8.3 | 16 (≈ 27.3 µM) | 2 (≈ 3.42 µM) | 2 (≈ 3.42 µM) | 23.7 | 22.3 | 9.4 ×10⁵ /M/s | 16 (≈ 27.3 µM) | 13.5 | 13.8 |
| NC[C@H]1O[C@H](O[C@H]2[C@H](O)[C@@H](O[C@H]3O[C@H](CO)[C@@H](O)[C@H](N)[C@H]3O)[C@H](N)C[C@@H]2N)[C@H](N)[C@@H](O)[C@@H]1O [BEKANAMYCIN] | 1 (≈ 2.07 µM) | 64 (≈ 132 µM) | – | – | 64 (≈ 132 µM) | – | – | 64 (≈ 132 µM) | 64 (≈ 132 µM) | 64 (≈ 132 µM) | – | – | – | 64 (≈ 132 µM) | – | – |
| NC[C@@H]1CC[C@@H](N)[C@@H](O[C@H]2[C@H](O)[C@@H](O[C@H]3O[C@H](CO)[C@@H](O)[C@H](N)[C@H]3O)[C@H](N)C[C@@H]2N)O1 [DIBEKACIN] | 0.5 (≈ 1.11 µM) | 32 (≈ 70.9 µM) | > 1.7 ×10⁷ /M/s | 1.4 ×10⁷ /M/s | 64 (≈ 142 µM) | 1.2 | 17.1 | 64 (≈ 142 µM) | 64 (≈ 142 µM) | 64 (≈ 142 µM) | 1.2 | 27.5 | 2.3 ×10⁷ /M/s | 64 (≈ 142 µM) | < 1 | 16.9 |
| GENTAMICIN | 0.25 | 16 | – | – | 16 | – | – | 16 | 16 | 16 | – | – | – | 16 | – | – |
| CN[C@@H]1[C@@H](O)[C@@H](O[C@@H]2[C@@H](O)[C@H](O[C@H]3O[C@H](C(C)O)[C@@H](O)[C@H](O)[C@H]3N)[C@@H](N)C[C@H]2N)OC[C@]1(C)O (single isomer, unassigned) [GENETICIN] | 2 (≈ 4.03 µM) | 512 (≈ 1030 µM) | – | – | 512 (≈ 1030 µM) | – | – | 512 (≈ 1030 µM) | 512 (≈ 1030 µM) | 512 (≈ 1030 µM) | – | – | – | 512 (≈ 1030 µM) | – | – |
| Nc1ncnc2c1ncn2[C@@H]1O[C@H](COP(=O)(O)OP(=O)(O)OP(=O)(O)O)[C@@H](O)[C@H]1O | – | – | 2.2 ×10⁶ /M/s | 2.7 ×10⁶ /M/s | – | 16.3 | 43.3 | – | – | – | 29.5 | 21.4 | 7.2 ×10⁵ /M/s | – | 5.6 | 12.1 |
| CN[C@@H]1[C@@H](O)[C@@H](O[C@@H]2[C@@H](O)[C@H](O[C@H]3O[C@H](CN)[C@@H](O)[C@H](O)[C@H]3O)[C@@H](N)C[C@H]2NC(=O)[C@@H](O)CN)OC[C@]1(C)O [ISEPAMICIN] | 2 (≈ 3.51 µM) | 2 (≈ 3.51 µM) | 2 ×10⁶ /M/s | 4.4 ×10⁵ /M/s | 2 (≈ 3.51 µM) | 13.5 | 5.7 | 16 (≈ 28.1 µM) | 2 (≈ 3.51 µM) | 4 (≈ 7.02 µM) | 1.2 | 2.8 | 2.3 ×10⁶ /M/s | 16 (≈ 28.1 µM) | 2 | 4.1 |
